In ChEMBL document CHEMBL5357070, “Nicotinamide Phosphoribosyltransferase Positive Allosteric Modulators Attenuate Neuronal Oxidative Stress” (ACS Med Chem Lett, 2024):
One block for each molecule: values may come before it. Calls of active or inactive are those of the source. The calls are words filed in the database; no cut-off is given here.

Tests used:
[1] = target: T1, Nicotinamide phosphoribosyltransferase (Homo sapiens, UniProt P43490); assay: Positive allosteric modulator activity at human C-terminal his 6 tagged NAMPT using NAM and PRPP as substrate by coupled enzymatic analysis
Target sequence in this assay (P43490 whole entry): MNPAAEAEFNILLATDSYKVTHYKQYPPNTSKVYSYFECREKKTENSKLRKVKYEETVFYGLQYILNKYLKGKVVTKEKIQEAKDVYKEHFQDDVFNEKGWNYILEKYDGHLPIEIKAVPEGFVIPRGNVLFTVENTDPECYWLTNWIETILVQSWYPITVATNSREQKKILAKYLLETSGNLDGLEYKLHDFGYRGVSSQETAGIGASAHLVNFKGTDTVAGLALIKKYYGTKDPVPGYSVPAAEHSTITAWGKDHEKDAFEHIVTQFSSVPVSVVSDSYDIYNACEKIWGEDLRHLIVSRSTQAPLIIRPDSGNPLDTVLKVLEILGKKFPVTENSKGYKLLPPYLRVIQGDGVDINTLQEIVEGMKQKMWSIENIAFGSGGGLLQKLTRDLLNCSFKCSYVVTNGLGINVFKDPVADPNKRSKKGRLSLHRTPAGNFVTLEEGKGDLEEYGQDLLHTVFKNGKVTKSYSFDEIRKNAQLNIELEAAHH

HT-22 [2] = assay: Inhibition of oxidative stress in HT-22 cells assessed as fold reduction in […] induced ROS level at 0.3 uM measured after 18 to 24 hrs by MitoSOX red dye based flow cytometry analysis; format: functional, Mus musculus; conditions: time 18-24 hrs
In short: (§1)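 HT22 mouse hippocampal neuronal cells (passage 12-50) grown in DMEM with 10% FBS, seeded at 3,000-5,000 cells/well on poly D-lysine-coated wells and left overnight. Cells were pretreated with compound in matched DMSO/PBS vehicle for 18-24 h, then stressed with recombinant mouse TNFα for a further 18-24 h. Staining in PBS used 1 μM calcein-AM, 5 μM MitoSOX and 10 μg/mL Hoechst for 30-45 min. Mitochondrial ROS was read as MitoSOX mean intensity on a Celigo imaging cytometer and given as fold-change over vehicle. Each run had ≥3 intraplate replicates, and the assay was repeated in ≥3 separate experiments.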

HT-22 [3] = assay: Inhibition of oxidative stress in HT-22 cells assessed as fold reduction in […] induced ROS level at 5.0 uM measured after 18 to 24 hrs by MitoSOX red dye based flow cytometry analysis; format: functional, Mus musculus; conditions: time 18-24 hrs; in short: as §1
[4] = target: T1, Nicotinamide phosphoribosyltransferase; assay: Positive allosteric modulator activity at C-terminal his 6 tagged NAMPT in human THP-1 cells assessed as increase in NAD+ level at 30 uM incubated for 24 hrs by NAD-glo assay relative to control; format: cell-based
In short: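 THP-1 cells in RPMI 1640 with 10% heat-inactivated FBS, seeded at 37,500 cells/well (low passage). Held 1.5 h at 37 °C, 5% CO2, then treated with compound in DMSO (final ≤1%) for 24 h. NAD+ measured by NAD+/NADH-Glo luminescence. Three separate experiments per concentration.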
Target sequence in this assay (P43490 whole entry, looked up): as the sequence (P43490 whole entry) above

HT-22 [5] = assay: Inhibition of oxidative stress in HT-22 cells assessed as fold reduction in […] induced ROS level at 2.5 uM measured after 18 to 24 hrs by MitoSOX red dye based flow cytometry analysis; format: functional, Mus musculus; conditions: time 18-24 hrs; in short: as §1
HT-22 [6] = assay: Inhibition of oxidative stress in HT-22 cells assessed as fold reduction in […] induced ROS level at 40 uM measured after 18 to 24 hrs by MitoSOX red dye based flow cytometry analysis; format: functional, Mus musculus; conditions: time 18-24 hrs; in short: as §1
HT-22 [7] = assay: Inhibition of oxidative stress in HT-22 cells assessed as reduction in […] induced ROS level at 20 to 40 uM measured after 18 to 24 hrs by MitoSOX red dye based flow cytometry analysis; format: functional, cell-based; conditions: Mus musculus, dose 20-40 µM, time 18-24 hrs
In short: (§2)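 HT22 mouse hippocampal neuronal cells (passage 12-50) seeded at 3,000-5,000 cells/well on poly D-lysine-coated wells and incubated overnight. Cells pretreated with compound (DMSO stocks, matched vehicle) for 18-24 h, then exposed to glutamate or mouse TNFα for 18-24 h. Stained in PBS with 1 μM calcein-AM, 5 μM MitoSOX and 10 μg/mL Hoechst for 30-45 min. Imaging cytometry; MitoSOX mean intensity expressed as fold over vehicle. At least three experiments, each with at least triplicate wells.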

HT-22 [8] = assay: Neuroprotective activity against glutamate induced excitotoxicity in HT-22 cells assessed as decrease in ROS activity measured after 18 to 24 hrs MitoSOX red dye based flow cytometry analysis; format: functional, cell-based; conditions: Mus musculus, dose 1.25-40 µM, time 18-24 hrs; in short: as §2
HT-22 [9] = assay: Neuroprotective activity against glutamate induced excitotoxicity in HT-22 cells assessed as decrease in ROS activity at 20 to 40 uM measured after 18 to 24 hrs by MitoSOX red dye based flow cytometry analysis; format: functional, cell-based; conditions: Mus musculus, dose 20-40 µM, time 18-24 hrs; in short: as §2

- EC50 [1]: > 8 µM
SMILES: COc1ccc(CN(CCC2(C(C)C)CCOC(C)(C)C2)C(=O)c2cnc[nH]2)cc1 (stereo not given)

- EC50 [1]: Not Active
SMILES: COc1ccc(CN(CCC2(C(C)C)CCOC(C)(C)C2)C(=O)c2ccco2)c(C(F)(F)F)c1 (stereo not given)

- EC50 ([1]; read-out: EC50): 12.8 µM
SMILES: COc1ccc(CN(CCC2(C(C)C)CCOC(C)(C)C2)C(=O)c2ccc(Br)s2)cc1 (stereo not given)

- EC50 [1]: Not Active
SMILES: COc1ccc(CN(CCC2(C(C)C)CCOC(C)(C)C2)C(=O)c2cncnc2)cc1 (stereo not given)

- EC50 [1]: Not Active
SMILES: CC(C)C1(CCN(Cc2ccc(OC(F)(F)F)cc2)C(=O)c2ccco2)CCOC(C)(C)C1 (stereo not given)

Continued, molecule first:

SMILES: COc1ccc(CNCCC2CCOCC2)cc1
- EC50 [1]: Not Active

SMILES: COc1ccc(CNC(=O)c2ccco2)cc1
- EC50 [1]: Not Active

SMILES: O=C(NCc1ccncc1)Nc1ccc(S(=O)(=O)N2CC3CCC(C2)O3)cc1
- fold change (FC) (HT-22 [2]): 1.26
- fold change (FC) (HT-22 [3]): 1.348

SMILES: COc1ccc(CN(CCC2(C(C)C)CCOC(C)(C)C2)C(=O)c2ccco2)cc1 (stereo not given)
- Activity [4]: 18%
- fold change (FC) (HT-22 [2]): 1.434
- fold change (FC) (HT-22 [5]): 1.425
- fold change (FC) (HT-22 [6]): 1.133

SMILES: CC(C)C1(CCN(Cc2ccc(N(C)C)cc2)C(=O)c2ccco2)CCOC(C)(C)C1 (stereo not given)
- EC50 ([1]; read-out: EC50): 3.29 µM
- Activity ([4]; filed as positive allosteric modulator): 88%
- fold change (FC) (HT-22 [5]): 1.247
- fold change (FC) (HT-22 [3]): 1.287
- inhibition (HT-22 [7]): Active
- Activity (HT-22 [8]): Dose-Dependent Effect
- Activity (HT-22 [9]): Active
